Columns and labels:
Conditions in all cases: Cell membrane
[1] = target: Adenosine receptor A2a (Homo sapiens) (UniProt P29274); test: Displacement of [3H]ZM2421385 from adenosine A2A receptor expressed in human HeLa cell membranes at 1 uM incubated for 30 mins by scintillation counting method
[2] = target: T1, Adenosine receptor A1 (Homo sapiens) (UniProt P30542); test: Displacement of [3H]DPCPX from human adenosine A1 receptor expressed in CHO cell membranes at 1 uM incubated for 60 mins by scintillation counting method
T1 sequence (whole entry): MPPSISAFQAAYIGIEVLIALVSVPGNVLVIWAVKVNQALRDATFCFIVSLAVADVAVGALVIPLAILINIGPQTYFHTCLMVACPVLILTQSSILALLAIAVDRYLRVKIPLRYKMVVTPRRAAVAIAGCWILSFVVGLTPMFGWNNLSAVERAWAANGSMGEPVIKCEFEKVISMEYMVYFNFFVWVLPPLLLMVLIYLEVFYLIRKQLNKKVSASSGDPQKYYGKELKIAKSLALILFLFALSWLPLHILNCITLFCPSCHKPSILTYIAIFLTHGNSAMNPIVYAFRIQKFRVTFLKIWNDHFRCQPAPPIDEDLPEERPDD

[3] = target: T2, Adenosine receptor A2b (Homo sapiens) (UniProt P29275); test: Displacement of [3H]DPCPX from human adenosine A2B receptor expressed in HEK293 cell membranes at 1 uM incubated for 30 mins by scintillation counting method
T2 sequence (whole entry): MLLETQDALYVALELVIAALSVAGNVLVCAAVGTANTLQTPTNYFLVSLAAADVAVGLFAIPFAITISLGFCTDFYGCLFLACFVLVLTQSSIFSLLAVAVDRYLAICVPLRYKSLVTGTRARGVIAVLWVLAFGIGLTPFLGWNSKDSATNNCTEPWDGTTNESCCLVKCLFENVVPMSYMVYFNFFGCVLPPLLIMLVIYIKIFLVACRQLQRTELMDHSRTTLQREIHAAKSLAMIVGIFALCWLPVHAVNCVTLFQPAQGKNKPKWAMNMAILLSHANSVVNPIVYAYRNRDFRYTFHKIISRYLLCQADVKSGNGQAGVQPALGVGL

[4] = target: T3, Adenosine receptor A3 (Homo sapiens) (UniProt P0DMS8); test: Displacement of [3H]NECA from adenosine A3 receptor expressed in human HeLa cell membranes at 1 uM incubated for 180 mins by scintillation counting method
T3 sequence (whole entry): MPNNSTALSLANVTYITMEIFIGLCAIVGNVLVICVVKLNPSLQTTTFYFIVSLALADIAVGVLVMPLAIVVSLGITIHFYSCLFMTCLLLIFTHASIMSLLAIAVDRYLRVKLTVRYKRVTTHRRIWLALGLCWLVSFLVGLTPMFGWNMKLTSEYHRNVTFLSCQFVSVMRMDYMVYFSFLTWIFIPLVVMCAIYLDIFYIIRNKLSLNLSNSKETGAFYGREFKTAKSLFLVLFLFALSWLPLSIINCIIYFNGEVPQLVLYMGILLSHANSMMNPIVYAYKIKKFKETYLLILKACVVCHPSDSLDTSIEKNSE
Procedure, shortened: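 hA3AR in HeLa membranes (3 pmol/mg protein) with 10 nM [3H]NECA (KD 8.7 nM); nonspecific binding with 100 μM R-PIA; incubated 180 min at 25 °C, washed, filtered, radioactivity counted.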

Chain of Adenosine receptor A2a (Homo sapiens) (P29274 whole entry): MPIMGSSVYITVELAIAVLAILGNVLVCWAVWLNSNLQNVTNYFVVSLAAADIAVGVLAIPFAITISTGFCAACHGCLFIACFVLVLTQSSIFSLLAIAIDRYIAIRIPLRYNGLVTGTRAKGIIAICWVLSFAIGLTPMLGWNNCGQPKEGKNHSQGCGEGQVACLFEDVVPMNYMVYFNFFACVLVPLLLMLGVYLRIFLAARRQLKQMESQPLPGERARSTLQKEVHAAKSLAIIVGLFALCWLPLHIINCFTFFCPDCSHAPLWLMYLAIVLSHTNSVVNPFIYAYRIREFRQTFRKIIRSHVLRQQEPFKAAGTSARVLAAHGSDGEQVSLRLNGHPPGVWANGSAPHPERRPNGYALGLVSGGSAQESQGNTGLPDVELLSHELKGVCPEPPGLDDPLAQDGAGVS

Compound | inhibition [1] | inhibition [2] | inhibition [3] | inhibition [4] | inhibition ([3]; filed as antagonist)
CC1=C(C(=O)C2CC2)C(c2cccs2)NC(=O)N1 (racemic) | 1% | 1% | 1% | 15% | –
CC1=C(C(=O)C2CC2)C(c2ccoc2)NC(=O)N1 (racemic) | 1% | 1% | 10% | 16% | –
CC1=C(C(=O)C2CC2)C(c2ccsc2)NC(=O)N1 (racemic) | 4% | 2% | 1% | 1% | –
CC1=C(C(=O)CC(C)C)C(c2cccs2)NC(=O)N1 (racemic) | 1% | 19% | – | 18% | 43%
CC1=C(C(=O)NC(C)C)C(c2cccs2)NC(=O)N1 (racemic) | 22% | 2% | – | 1% | 40%
CC1=C(C(=O)NC(C)C)C(c2ccoc2)NC(=O)N1 (racemic) | 1% | 1% | 3% | 3% | –
CC1=C(C(=O)NC(C)C)C(c2ccsc2)NC(=O)N1 (racemic) | 1% | 8% | 3% | 1% | –
CC1=C(C(=O)OC(C)(C)C)C(c2ccsc2)NC(=O)N1C (racemic) | 1% | 18% | 35% | 14% | –
CC1=C(C(=O)OC2CCCCC2)C(c2ccoc2)NC(=O)N1 (racemic) | 3% | 15% | 4% | 1% | –
CC1=C(C(=O)OCC(C)C)C(c2ccsc2)NC(=O)N1C (racemic) | 2% | 8% | 1% | 4% | –
CC1=C(C(N)=O)C(c2ccsc2)NC(=O)N1 (racemic) | 18% | 2% | 1% | 1% | –
CC1=C(c2ncc(C)o2)C(c2cccs2)NC(=O)N1 (racemic) | 7% | 21% | – | 1% | 45%
CCC(CC)OC(=O)C1=C(C)NC(=O)NC1c1cccs1 (racemic) | 4% | 13% | 6% | 1% | –
CCC(CC)OC(=O)C1=C(C)NC(=O)NC1c1ccoc1 (racemic) | 2% | 17% | 28% | 5% | –
CCCOC(=O)C1=C(C)N(C)C(=O)NC1c1ccsc1 (racemic) | 3% | 2% | 1% | 11% | –
CCN(CC)C(=O)C1=C(C)NC(=O)NC1c1cccs1 (racemic) | 15% | 13% | 22% | 31% | –
CCN(CC)C(=O)C1=C(C)NC(=O)NC1c1ccsc1 (racemic) | 9% | 11% | 11% | 35% | –
CCOP(=O)(OCC)C1=C(C)NC(=O)NC1c1cccs1 (racemic) | 5% | 2% | 7% | 5% | –
CCOP(=O)(OCC)C1=C(C)NC(=O)NC1c1ccoc1 (racemic) | 8% | 1% | 3% | 2% | –
CCOP(=O)(OCC)C1=C(C)NC(=O)NC1c1ccsc1 (racemic) | 3% | 4% | 1% | 1% | –
COC(=O)C1=C(C)N(C)C(=O)NC1c1ccsc1 (racemic) | 13% | 24% | 26% | 22% | –

Now from value to compound:

inhibition [1] | inhibition [2] | inhibition [3] | inhibition [4] | inhibition ([3]; filed as antagonist) | Compound
2% | 11% | 2% | 3% | – | CC(=O)C1=C(C)NC(=O)NC1c1cccs1 (racemic)
1% | 6% | 15% | 2% | – | CC(=O)C1=C(C)NC(=O)NC1c1ccoc1 (racemic)
1% | 9% | 24% | 1% | – | CC(=O)C1=C(C)NC(=O)NC1c1ccsc1 (racemic)
1% | 3% | 2% | 4% | – | CC1=C(C(=O)NC(C)C)C(c2ccco2)NC(=O)N1 (racemic)
5% | 1% | 1% | 4% | – | CC1=C(C(=O)OC2CCCCC2)C(c2ccco2)NC(=O)N1 (racemic)
2% | 5% | 22% | 1% | – | CC1=C(C(=O)SC(C)C)C(c2ccco2)NC(=O)N1 (racemic)
1% | 1% | 1% | 1% | – | CC1=C(C(=O)SC(C)C)C(c2cccs2)NC(=O)N1 (racemic)
2% | 24% | 14% | 1% | – | CC1=C(C(=O)SC(C)C)C(c2ccsc2)NC(=O)N1 (racemic)
1% | 2% | 3% | 1% | – | CC1=C(C(N)=O)C(c2cccs2)NC(=O)N1 (racemic)
3% | 1% | 6% | 2% | – | CC1=C(C(N)=O)C(c2ccoc2)NC(=O)N1 (racemic)
3% | 2% | 35% | 1% | – | CCC(CC)OC(=O)C1=C(C)NC(=O)NC1c1ccco1 (racemic)
23% | 2% | 9% | 2% | – | CCCC(=O)C1=C(C)NC(=O)NC1c1cccs1 (racemic)
2% | 1% | 22% | 2% | – | CCCC(=O)C1=C(C)NC(=O)NC1c1ccoc1 (racemic)
11% | 6% | 9% | 1% | – | CCCC(=O)C1=C(C)NC(=O)NC1c1ccsc1 (racemic)
9% | 11% | 31% | 19% | – | CCN(CC)C(=O)C1=C(C)NC(=O)NC1c1ccco1 (racemic)
6% | 15% | 12% | 37% | – | CCN(CC)C(=O)C1=C(C)NC(=O)NC1c1ccoc1 (racemic)
1% | 2% | 1% | 3% | – | CCNC(=O)C1=C(C)NC(=O)NC1c1ccco1 (racemic)
1% | 1% | 1% | 4% | – | CCNC(=O)C1=C(C)NC(=O)NC1c1cccs1 (racemic)
2% | 1% | 2% | 1% | – | CCNC(=O)C1=C(C)NC(=O)NC1c1ccoc1 (racemic)
17% | 3% | 1% | 1% | – | CCNC(=O)C1=C(C)NC(=O)NC1c1ccsc1 (racemic)
4% | 3% | 2% | 4% | – | CCOP(=O)(OCC)C1=C(C)NC(=O)NC1c1ccco1 (racemic)
2% | 6% | 29% | 14% | – | CCSC(=O)C1=C(C)NC(=O)NC1c1ccco1 (racemic)
8% | 6% | 1% | 1% | – | CCSC(=O)C1=C(C)NC(=O)NC1c1cccs1 (racemic)
1% | 3% | 1% | 1% | – | CCSC(=O)C1=C(C)NC(=O)NC1c1ccoc1 (racemic)
1% | 11% | 17% | 2% | – | CCSC(=O)C1=C(C)NC(=O)NC1c1ccsc1 (racemic)

Source: ChEMBL document CHEMBL4765483 (J Med Chem, 2021)
